Laboratory results from ChEMBL document CHEMBL1143753, “Synthesis and antimicrobial activity of some new thiazolyl thiazolidine-2,4-dione derivatives” (2007).
In brackets after ≈: the same amount, converted by molar mass.

Assays:
Format in all cases: functional
Staphylococcus aureus [1] = assay: Antibacterial activity against methicillin-resistant Staphylococcus aureus isolate after 24 hrs
In short: (§1)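 Compounds were dissolved in dimethylformamide/propyleneglycol (0.5:9.5) and serially diluted twofold in Mueller–Hinton broth at pH 7.4, from 100 down to 0.78. Inocula came from 24 h broth cultures grown at 37 °C, with a final inoculum of 10⁵ CFU/ml. Tubes were incubated for 24 h at 37 °C alongside inoculated-broth and solvent controls. The MIC was read as the last tube showing no growth.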

Escherichia coli = assay: Antibacterial activity against Escherichia coli ATCC 23556 after 24 hrs; details: ATCC 23556, 24 h
In short: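 Twofold serial broth dilution in Mueller–Hinton broth, pH 7.4; compounds dissolved in dimethylformamide/propyleneglycol (0.5:9.5), diluted in medium from 100 down to 0.78 (100, 50, 25, 12.5, 6.25, 3.12, 1.56, 0.78). Inoculum 10⁵ CFU/ml from 24 h broth cultures. Incubated 24 h at 37 °C; MIC taken as last tube without growth. Inoculated broth-only tubes as controls.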

Staphylococcus aureus [2] = assay: Antibacterial activity against methicillin-resistant Staphylococcus aureus ATCC 43300 after 24 hrs; details: ATCC 43300, 24 h; in short: as §1
Candida albicans = assay: Antifungal activity against Candida albicans ATCC 10145 after 48 hrs; details: ATCC 10145, 48 h
In short: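 Yeast maintained in Sabouraud dextrose broth, 24 h at 25 °C; testing by twofold serial dilution in Sabouraud dextrose broth, pH 7.4, final inoculum 10⁴ CFU/ml. Compounds in dimethylformamide/propyleneglycol (0.5:9.5), diluted in medium from 100 to 0.78 (100, 50, 25, 12.5, 6.25, 3.12, 1.56, 0.78).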

Staphylococcus aureus [3] = assay: Antibacterial activity against Staphylococcus aureus ATCC 25923 after 24 hrs; details: ATCC 25923, 24 h; in short: as §1

O=C(CN1C(=O)S/C(=C\c2sc(Cl)nc2Cl)C1=O)c1ccc([N+](=O)[O-])cc1
MIC (Staphylococcus aureus [1]): 12.5 µg/mL (≈ 28.1 µM)
MIC (Escherichia coli): 25 µg/mL (≈ 56.3 µM)
MIC (Staphylococcus aureus [2]): 12.5 µg/mL (≈ 28.1 µM)
MIC (Candida albicans): 6.25 µg/mL (≈ 14.1 µM)
MIC (Staphylococcus aureus [3]): 12.5 µg/mL (≈ 28.1 µM)

O=C(CN1C(=O)S/C(=C\c2sc(Cl)nc2Cl)C1=O)c1ccc(F)cc1
MIC (Staphylococcus aureus [1]): 6.25 µg/mL (≈ 15 µM)
MIC (Escherichia coli): 6.25 µg/mL (≈ 15 µM)
MIC (Staphylococcus aureus [2]): 6.25 µg/mL (≈ 15 µM)
MIC (Candida albicans): 12.5 µg/mL (≈ 30 µM)
MIC (Staphylococcus aureus [3]): 6.25 µg/mL (≈ 15 µM)

O=C(CN1C(=O)S/C(=C\c2sc(Cl)nc2Cl)C1=O)c1ccc(Cl)cc1
MIC (Staphylococcus aureus [1]): 6.25 µg/mL (≈ 14.4 µM)
MIC (Escherichia coli): 25 µg/mL (≈ 57.6 µM)
MIC (Staphylococcus aureus [2]): 6.25 µg/mL (≈ 14.4 µM)
MIC (Candida albicans): 6.25 µg/mL (≈ 14.4 µM)
MIC (Staphylococcus aureus [3]): 6.25 µg/mL (≈ 14.4 µM)

O=C(CN1C(=O)S/C(=C\c2sc(Cl)nc2Cl)C1=O)c1ccc(Br)cc1
MIC (Staphylococcus aureus [1]): 12.5 µg/mL (≈ 26.1 µM)
MIC (Escherichia coli): 6.25 µg/mL (≈ 13.1 µM)
MIC (Staphylococcus aureus [2]): 6.25 µg/mL (≈ 13.1 µM)
MIC (Candida albicans): 6.25 µg/mL (≈ 13.1 µM)
MIC (Staphylococcus aureus [3]): 12.5 µg/mL (≈ 26.1 µM)

O=C1S/C(=C\c2sc(Cl)nc2Cl)C(=O)N1Cc1ccc(F)cc1
MIC (Staphylococcus aureus [1]): 6.25 µg/mL (≈ 16.1 µM)
MIC (Escherichia coli): 25 µg/mL (≈ 64.2 µM)
MIC (Staphylococcus aureus [2]): 6.25 µg/mL (≈ 16.1 µM)
MIC (Candida albicans): 12.5 µg/mL (≈ 32.1 µM)
MIC (Staphylococcus aureus [3]): 6.25 µg/mL (≈ 16.1 µM)

O=C1S/C(=C\c2sc(Cl)nc2Cl)C(=O)N1Cc1ccc(Cl)cc1
MIC (Staphylococcus aureus [1]): 6.25 µg/mL (≈ 15.4 µM)
MIC (Escherichia coli): 25 µg/mL (≈ 61.6 µM)
MIC (Staphylococcus aureus [2]): 6.25 µg/mL (≈ 15.4 µM)
MIC (Candida albicans): 6.25 µg/mL (≈ 15.4 µM)
MIC (Staphylococcus aureus [3]): 6.25 µg/mL (≈ 15.4 µM)

O=C1S/C(=C\c2sc(Cl)nc2Cl)C(=O)N1Cc1ccc(Cl)cc1Cl
MIC (Staphylococcus aureus [1]): 12.5 µg/mL (≈ 28.4 µM)
MIC (Escherichia coli): 25 µg/mL (≈ 56.8 µM)
MIC (Staphylococcus aureus [2]): 12.5 µg/mL (≈ 28.4 µM)
MIC (Candida albicans): 6.25 µg/mL (≈ 14.2 µM)
MIC (Staphylococcus aureus [3]): 12.5 µg/mL (≈ 28.4 µM)

O=C1S/C(=C\c2sc(Cl)nc2Cl)C(=O)N1Cc1ccc([N+](=O)[O-])cc1
MIC (Staphylococcus aureus [1]): 12.5 µg/mL (≈ 30 µM)
MIC (Escherichia coli): 25 µg/mL (≈ 60.1 µM)
MIC (Staphylococcus aureus [2]): 6.25 µg/mL (≈ 15 µM)
MIC (Candida albicans): 12.5 µg/mL (≈ 30 µM)
MIC (Staphylococcus aureus [3]): 6.25 µg/mL (≈ 15 µM)

O=C(CN1C(=O)S/C(=C\c2sc(Cl)nc2Cl)C1=O)c1ccc(Cl)cc1Cl
MIC (Staphylococcus aureus [1]): 12.5 µg/mL (≈ 26.7 µM)
MIC (Escherichia coli): 25 µg/mL (≈ 53.4 µM)
MIC (Staphylococcus aureus [2]): 12.5 µg/mL (≈ 26.7 µM)
MIC (Candida albicans): 12.5 µg/mL (≈ 26.7 µM)
MIC (Staphylococcus aureus [3]): 12.5 µg/mL (≈ 26.7 µM)

O=C1S/C(=C\c2sc(Cl)nc2Cl)C(=O)N1Cc1ccccc1
MIC (Staphylococcus aureus [1]): 12.5 µg/mL (≈ 33.7 µM)
MIC (Escherichia coli): 25 µg/mL (≈ 67.3 µM)
MIC (Staphylococcus aureus [2]): 6.25 µg/mL (≈ 16.8 µM)
MIC (Candida albicans): 6.25 µg/mL (≈ 16.8 µM)
MIC (Staphylococcus aureus [3]): 12.5 µg/mL (≈ 33.7 µM)

O=C1S/C(=C\c2sc(Cl)nc2Cl)C(=O)N1Cc1ccc(Br)cc1
MIC (Staphylococcus aureus [1]): 6.25 µg/mL (≈ 13.9 µM)
MIC (Escherichia coli): 25 µg/mL (≈ 55.5 µM)
MIC (Staphylococcus aureus [2]): 12.5 µg/mL (≈ 27.8 µM)
MIC (Candida albicans): 6.25 µg/mL (≈ 13.9 µM)
MIC (Staphylococcus aureus [3]): 6.25 µg/mL (≈ 13.9 µM)

O=C(CN1C(=O)S/C(=C\c2sc(Cl)nc2Cl)C1=O)c1ccccc1
MIC (Staphylococcus aureus [1]): 6.25 µg/mL (≈ 15.7 µM)
MIC (Escherichia coli): 25 µg/mL (≈ 62.6 µM)
MIC (Staphylococcus aureus [2]): 6.25 µg/mL (≈ 15.7 µM)
MIC (Candida albicans): 12.5 µg/mL (≈ 31.3 µM)
MIC (Staphylococcus aureus [3]): 6.25 µg/mL (≈ 15.7 µM)

O=C(CN1C(=O)S/C(=C/c2sc(Cl)nc2Cl)C1=O)c1ccc(Cl)cc1
MIC (Staphylococcus aureus [1]): 6.25 µg/mL (≈ 14.4 µM)
MIC (Escherichia coli): 50 µg/mL (≈ 115 µM)
MIC (Staphylococcus aureus [2]): 12.5 µg/mL (≈ 28.8 µM)
MIC (Candida albicans): 6.25 µg/mL (≈ 14.4 µM)
MIC (Staphylococcus aureus [3]): 12.5 µg/mL (≈ 28.8 µM)

O=C(CN1C(=O)S/C(=C/c2sc(Cl)nc2Cl)C1=O)c1ccc(Cl)cc1Cl
MIC (Staphylococcus aureus [1]): 12.5 µg/mL (≈ 26.7 µM)
MIC (Escherichia coli): 25 µg/mL (≈ 53.4 µM)
MIC (Staphylococcus aureus [2]): 12.5 µg/mL (≈ 26.7 µM)
MIC (Candida albicans): 12.5 µg/mL (≈ 26.7 µM)
MIC (Staphylococcus aureus [3]): 12.5 µg/mL (≈ 26.7 µM)

CC1(C)S[C@@H]2[C@H](NC(=O)[C@H](N)c3ccccc3)C(=O)N2[C@H]1C(=O)O [AMPICILLIN]
MIC (Staphylococcus aureus [1]): 1.56 µg/mL (≈ 4.46 µM)
MIC (Escherichia coli): 25 µg/mL (≈ 71.5 µM)
MIC (Staphylococcus aureus [2]): 1.56 µg/mL (≈ 4.46 µM)
MIC (Staphylococcus aureus [3]): 6.25 µg/mL (≈ 17.9 µM)

Clc1ccc(COC(Cn2ccnc2)c2ccc(Cl)cc2Cl)c(Cl)c1 (stereo unspecified) [MICONAZOLE]
MIC (Staphylococcus aureus [2]): 6.25 µg/mL (≈ 15 µM)
MIC (Candida albicans): 25 µg/mL (≈ 60.1 µM)
